MMP-13 inhibitor: blocks human MMP13 activity; P45452; MMP-13 fTHP FRET cleavage, Mca fluorescence; 65,000 tested, 0.07% active; inhibition, % at 4 µM; AID 570;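 active = inhibition above the mean of compound-free control plate wells plus 3 SD, cut at about 14% in these data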;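 note: 0% = DMSO wells and 100% = wells with reference MMP-13 inhibitor after basal subtraction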
RORa activator: activates the human nuclear receptor RORA | AID 560 | P35398 | activation, % at 10 µM | CHO-K1 Gal4-RORA LBD luciferase reporter, luminescence; percent increase over mock-subtracted basal signal | 65,000 tested, 1.5% active;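 active = activation above the mean of all tested compounds plus 3 SD, cut at about 49% in these data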;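 note: 0% = DMSO-treated RORA cells and 100% = added signal equal to DMSO minus mock-transfected cells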
PKA inh: PKA (human) kinase inhibition. PKA Kemptide phosphorylation, Kinase-Glo ATP luminescence. inhibition, % at 6 µM. 65,000 tested, 0.1% active;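 active = inhibition above the screen-wide mean inhibition plus 3 SD, cut at about 21% in these data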
SF-1 act: activators of human nuclear receptor SF-1; Q13285; CHO-K1 Gal4-SF-1 LBD luciferase reporter; % increase over DMSO SF-1-specific signal; activation, % at 10 µM; 65,000 tested, 1.9% active; AID 522;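 active = activation above the mean activation of all tested compounds plus 3 SD, cut at about 50% in these data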
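material = CHO-K1 cells with Gal4–hSF-1 LBD chimera plus Gal4-driven luciferase | compound = 10 µM single point, 1% DMSO | incubation = 20 h compound exposure at 37 °C after 1 h cell settling | measured by = SteadyLite luciferase luminescence | evaluation = percent activation relative to DMSO median and mock-transfected background | control set = DMSO negative control and −SF1 background wells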
JNK3 blocker: inhibitors of human JNK3 kinase; P53779; purified JNK3 kinase activity, HTS; inhibition, % at 8 µM; 60,000 tested, 0.61% active; AID 746; in the data active = inhibition above about 17%;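 note: 0% = DMSO and 100% = reference inhibitor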
ROCK2 inh: blocks human Rho kinase 2 activity | O75116 | purified ROCK2, Kinase-Glo ATP depletion luminescence | inhibition, % at 6 µM | 60,000 tested, 0.35% active | AID 604;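 active = inhibition above the screen-wide mean inhibition plus 3 SD, cut at about 18% in these data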;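 note: plate controls were DMSO wells for no effect and Y-27632 control wells after no-enzyme background subtraction for full effect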
Target sequence (O75116 whole entry, looked up): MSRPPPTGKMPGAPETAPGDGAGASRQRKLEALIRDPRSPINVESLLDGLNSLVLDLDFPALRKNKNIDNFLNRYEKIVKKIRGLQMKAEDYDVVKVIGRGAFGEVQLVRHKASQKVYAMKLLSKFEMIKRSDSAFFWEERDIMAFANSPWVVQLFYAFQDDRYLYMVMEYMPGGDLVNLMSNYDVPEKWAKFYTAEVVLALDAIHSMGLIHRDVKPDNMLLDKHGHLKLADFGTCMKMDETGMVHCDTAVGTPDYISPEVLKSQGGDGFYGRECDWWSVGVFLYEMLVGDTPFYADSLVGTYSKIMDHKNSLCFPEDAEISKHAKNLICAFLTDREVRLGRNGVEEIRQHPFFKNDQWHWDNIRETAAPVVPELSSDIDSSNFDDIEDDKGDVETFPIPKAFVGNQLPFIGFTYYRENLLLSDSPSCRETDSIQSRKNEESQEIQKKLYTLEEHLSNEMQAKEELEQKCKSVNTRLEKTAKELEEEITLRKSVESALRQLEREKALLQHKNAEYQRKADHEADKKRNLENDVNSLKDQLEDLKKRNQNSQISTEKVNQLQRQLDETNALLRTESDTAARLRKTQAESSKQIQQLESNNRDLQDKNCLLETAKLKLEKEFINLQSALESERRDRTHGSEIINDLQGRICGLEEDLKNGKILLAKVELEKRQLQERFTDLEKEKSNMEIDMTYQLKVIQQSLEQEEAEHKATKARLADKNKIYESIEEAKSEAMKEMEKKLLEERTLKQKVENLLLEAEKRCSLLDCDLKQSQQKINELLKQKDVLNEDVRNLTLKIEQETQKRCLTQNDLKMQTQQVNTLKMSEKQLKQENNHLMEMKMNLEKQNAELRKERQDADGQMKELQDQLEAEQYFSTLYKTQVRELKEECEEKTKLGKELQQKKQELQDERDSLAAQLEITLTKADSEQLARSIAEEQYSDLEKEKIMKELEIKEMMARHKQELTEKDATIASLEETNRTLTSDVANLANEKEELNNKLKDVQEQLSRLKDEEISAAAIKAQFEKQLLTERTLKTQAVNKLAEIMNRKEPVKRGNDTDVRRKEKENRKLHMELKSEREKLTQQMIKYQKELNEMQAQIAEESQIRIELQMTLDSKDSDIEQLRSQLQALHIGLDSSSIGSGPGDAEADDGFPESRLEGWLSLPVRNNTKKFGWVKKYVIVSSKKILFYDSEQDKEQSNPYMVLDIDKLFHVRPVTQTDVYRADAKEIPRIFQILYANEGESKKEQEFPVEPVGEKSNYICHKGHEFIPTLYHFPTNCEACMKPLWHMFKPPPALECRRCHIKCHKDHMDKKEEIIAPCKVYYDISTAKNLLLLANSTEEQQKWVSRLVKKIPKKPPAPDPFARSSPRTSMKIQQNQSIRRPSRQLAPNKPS
An asterisk follows results filed as active; nt = not tested or not shown. A selection: hits, their analogues and other compounds. The true share with any hit is near 3.4%.

SMILES	MMP-13 inhibitor	RORa activator	PKA inh	SF-1 act	JNK3 blocker	ROCK2 inh
CCN(C)c1ccc(/C=N\n2nnnc2N)cc1	-14	67*	6	87*	-7	4
COC(=O)c1ccc(/C(O)=C(\C#N)c2nc3ccccc3s2)cc1	2	19	8	84*	-6	2
CCSc1nnc(Nc2ccccc2)s1	3	17	6	54*	-4	4
COc1ccc2sc(NC(=O)CC(C)C)nc2c1	-3	23	-1	66*	9	2
c1ccc(NC2=Nc3ccccc3CS2)cc1	1	89*	12	24	0	5
COc1cccc(Oc2cnc(N)nc2-c2ccc(OC)cc2O)c1	5	45	8	42	0	6
Cc1cccc2c(=O)oc(-c3ccc4c(c3)C(=O)N(CC3CCCO3)C4=O)nc12 (stereo not drawn)	6	2	0	-6	-6	0
O=C(NCCN1CCOCC1)c1ccc2c(c1)ncn2C1CCCCC1	-3	-2	10	-3	2	7
C(=N\c1nc2ccccc2n1CCN1CCCCC1)/c1cccs1	-2	-16	5	5	-2	19*
COc1ccc(Cl)cc1NC(=O)C1CCCO1 (stereo not drawn)	4	-9	-12	-21	-4	-6
Cc1cc(C(=O)Nc2sc3c(c2C#N)CCC(C(C)(C)C)C3)no1 (stereo not drawn)	-2	-7	7	58*	2	-3
Cn1nnc2cc(C(=O)N3CCCCCC3)ccc21	1	-3	4	8	nt	nt
CCOC(=O)N1CCC(NC(=O)c2cccc3c2C(=O)N(c2ccc(OC)cc2)C3)CC1	-1	9	2	12	-2	6
Cc1ccc(C(=O)Nc2ccc3c(c2)CCC3)o1	0	16	1	59*	5	-5
CCc1c(C)nc(SCC(=O)N2CCc3ccccc32)[nH]c1=O	2	17	4	15	2	3
Clc1cccc2sc(N3CCCC3)nc12	-3	22	9	50*	5	5
CCOC(=O)c1c(C)nc(-c2ccccc2)nc1N	-3	51*	8	58*	-7	8
CCOC(=O)c1c(C)[nH]c(C(=O)Cn2nnc(-c3ccc(Cl)cc3)n2)c1C	3	-27	-1	-11	-4	-1
CCOC(=O)c1c(C)[nH]c2ccc(O)cc12	2	3	9	-26	18*	13
CC(C)c1cc(C(=O)Nc2sc3c(c2C#N)CCC3)no1	3	76*	4	46	-10	2
Cn1c(-c2ccc(Br)o2)nc2cc(Br)ccc21	6	39	-5	89*	-7	-2
Cc1ccc(N(CC(=O)Nc2cccc(C)c2)S(=O)(=O)c2cccc3nonc23)cc1	-4	-15	2	8	2	3
COc1ccc(C(=O)/C=C/Nc2cccc(C)n2)cc1OC	-18	13	3	88*	7	5
C=CCOC(=O)Nc1ccc(Cl)cc1NC(=O)OCC=C	4	20	5	1	0	2
CCOC(=O)c1ccc2nc(NC(=O)c3cccs3)sc2c1	-17	-3	2	-2	nt	nt
SMILES	MMP-13 inhibitor	RORa activator	PKA inh	SF-1 act	JNK3 blocker	ROCK2 inh
O=C(Nc1ccc(Cl)cc1)N1CCC(c2nc(-c3cccs3)no2)CC1	2	-1	-2	6	-3	-6
Cc1ccccc1-n1c(C)nnc1SCc1nc2ccccc2s1	-1	58*	6	55*	-3	5
COCCCN(C(C)=O)c1nc(-c2ccccc2)cs1	0	35	5	79*	7	4
Cc1c(C(=O)NCc2cccnc2)oc2ccc(S(=O)(=O)N3CCCCCC3)cc12	7	14	5	-14	nt	nt
Fc1ccc(CNc2ncnc3c2cnn3-c2ccccc2)cc1	-7	8	2	42	6	0
Cc1n[nH]c(C)c1S(=O)(=O)N1CCN(C(=O)c2ccco2)CC1	-1	-25	8	-4	-2	2
CCn1c(Oc2ccc(Oc3ncc(Cl)cc3Cl)cc2)nc2c1c(=O)n(C)c(=O)n2C	7	-12	8	6	-8	1
CCCCc1ccc(-c2nc(-c3ccncc3)no2)cc1	-4	59*	6	48	nt	nt
c1coc(-c2nc(-c3ccncc3)no2)c1	0	48	-1	50*	-2	1
CCOc1ccc(C2/C(=C(\O)c3ccc(OC)c(OC)c3)C(=O)C(=O)N2c2cc(C)on2)cc1OC (stereo not drawn)	1	-23	3	-18	-2	0
CCCn1c(=O)c2ccccc2n2c(SCc3nc4ccccc4s3)nnc12	2	42	15	70*	-4	9
CCN(CC)c1ccc(/C=N/n2nnnc2N)c(O)c1	2	26	-7	20	-6	4
CCc1ccc(NC(=O)c2cccnc2)cc1	1	-3	-3	33	2	-4
CCOc1ncccc1C(=O)OCc1nnc(-c2ccccc2)o1	-2	-10	2	-10	-6	2
O=C(Nc1ccc(-c2cn3ccsc3n2)cc1)C1COc2ccccc2O1 (stereo not drawn)	4	17	-2	57*	0	2
O=C1NC(Cc2c[nH]c3ccccc23)C(=O)N1CCOc1ccccc1 (stereo not drawn)	-2	-17	-3	4	-5	-2
COc1ccc(OC)c(S(=O)(=O)N2CCN(c3c(C)cccc3C)CC2)c1	6	-5	9	-30	-4	1
Cc1cc(C)n(-c2ccc(C(=O)NC3=NCCS3)cc2)n1	-3	51*	10	33	3	3
Cc1cc(N2CCN(C3CCCC3)CC2)n2nc(C)c(-c3ccccc3)c2n1	-3	-30	7	6	0	4
CC1CCN(C(=O)CSc2nc3ccccc3[nH]2)CC1	3	61*	8	44	-4	3
O=C(Nc1nccs1)c1ccc(NC(=O)c2ccco2)cc1	3	53*	8	56*	nt	nt
CCC1CCCCN1C(=O)CSc1nnc(-c2ccc(Cl)cc2)o1 (stereo not drawn)	5	28	7	2	-7	0
O=C(Nc1ccccc1)Nc1ccccn1	4	15	0	33	1	0
O=C(Cc1ccc2cccnc2c1)c1ccc(O)cc1O	1	60*	0	39	9	4
Cc1cccc(NC(=O)c2cc3ccccc3c(=O)o2)n1	1	57*	9	65*	8	7
N#Cc1c(N)nc(SCc2ccncc2)c(C#N)c1-c1cccs1	-6	12	1	-1	21*	4
CN(C)C(=O)CSc1nnc(CCN)o1	0	-14	-3	3	3	-4
COc1ccccc1CNC(=O)CN(C)CC(=O)Nc1cccc(F)c1	-1	-19	-3	-13	-10	1

Screening data (PubChem)
